In ChEMBL document CHEMBL4422635, “Structure-Based Discovery of a Subtype-Selective Inhibitor Targeting a Transient Receptor Potential Vanilloid Channel” (J Med Chem, 2019):
Calls of active or inactive are those of the source. The calls are words filed in the database; no cut-off is given here.

Assays:
[1] = target: T1, Transient receptor potential cation channel subfamily V member 2 (Mus musculus) (UniProt Q9WTR1); assay: Antagonist activity at mouse TRPV2 expressed in HEK293T cells assessed as inhibition of 2-APB evoked currents at -60 mV holding potential by whole-cell patch clamp assay; assay type: cell-based
T1 sequence (whole entry): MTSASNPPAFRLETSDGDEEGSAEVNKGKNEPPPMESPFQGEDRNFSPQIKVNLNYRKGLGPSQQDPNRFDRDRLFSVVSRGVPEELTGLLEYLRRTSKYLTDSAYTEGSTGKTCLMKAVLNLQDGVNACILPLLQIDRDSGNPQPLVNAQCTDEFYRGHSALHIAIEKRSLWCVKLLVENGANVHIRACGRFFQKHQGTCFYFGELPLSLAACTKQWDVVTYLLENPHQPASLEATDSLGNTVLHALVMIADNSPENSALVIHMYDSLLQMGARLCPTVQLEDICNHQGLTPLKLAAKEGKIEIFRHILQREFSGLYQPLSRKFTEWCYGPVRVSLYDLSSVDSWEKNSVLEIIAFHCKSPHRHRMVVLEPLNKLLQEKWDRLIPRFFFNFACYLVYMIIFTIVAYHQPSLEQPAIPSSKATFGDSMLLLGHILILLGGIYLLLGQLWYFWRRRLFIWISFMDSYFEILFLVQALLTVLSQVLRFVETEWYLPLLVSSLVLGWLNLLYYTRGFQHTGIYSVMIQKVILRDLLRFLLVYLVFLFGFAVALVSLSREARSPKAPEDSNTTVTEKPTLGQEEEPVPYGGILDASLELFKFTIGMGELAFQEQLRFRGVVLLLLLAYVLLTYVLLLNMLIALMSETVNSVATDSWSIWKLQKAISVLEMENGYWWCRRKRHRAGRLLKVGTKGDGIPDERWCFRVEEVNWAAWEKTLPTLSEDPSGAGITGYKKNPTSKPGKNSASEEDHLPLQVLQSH
How it was run: (§1)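 Whole-cell voltage clamp of transiently transfected HEK293T cells co-expressing GFP, recorded 36-96 h post-transfection. Hold -60 mV; pipettes 3-7 MΩ. Bath 165 mM NaCl, 10 mM HEPES pH 7.3; pipette 140 mM KCl, 10 mM HEPES pH 7.3. Room temperature (~25 °C). IC50 from Hill fits of I/I0, the current ratio after vs before inhibitor; mean ± SEM.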

[2] = target: T1, Transient receptor potential cation channel subfamily V member 2 (Mus musculus); assay: Inhibition of mouse TRPV2 expressed in HEK293T cells assessed as inhibition of 2-APB evoked currents at 10 uM at -60 mV holding potential by whole-cell patch clamp assay; assay type: cell-based; how it was run: as §1
Mus musculus [3] = assay: Antagonist activity at mouse TRPV2/LPAR1 expressed in LPA-stimulated HEK293T cells assessed as inhibition of 2-APB evoked currents at 10 uM dosed 3 mins after LPA stimulation by whole-cell patch clamp assay; how it was run: as §1
Mus musculus [4] = assay: Antagonist activity at mouse TRPV2/LPAR1 expressed in LPA-stimulated HEK293T cells assessed as inhibition of 2-APB evoked currents at 1 uM dosed 3 mins after LPA stimulation by whole-cell patch clamp assay; how it was run: as §1
[5] = target: T2, Transient receptor potential cation channel subfamily V member 2 (Homo sapiens, UniProt Q9Y5S1); assay: Antagonist activity at TRPV2 (unknown origin); how it was run: as §1
T2 sequence (Q9Y5S1 whole entry): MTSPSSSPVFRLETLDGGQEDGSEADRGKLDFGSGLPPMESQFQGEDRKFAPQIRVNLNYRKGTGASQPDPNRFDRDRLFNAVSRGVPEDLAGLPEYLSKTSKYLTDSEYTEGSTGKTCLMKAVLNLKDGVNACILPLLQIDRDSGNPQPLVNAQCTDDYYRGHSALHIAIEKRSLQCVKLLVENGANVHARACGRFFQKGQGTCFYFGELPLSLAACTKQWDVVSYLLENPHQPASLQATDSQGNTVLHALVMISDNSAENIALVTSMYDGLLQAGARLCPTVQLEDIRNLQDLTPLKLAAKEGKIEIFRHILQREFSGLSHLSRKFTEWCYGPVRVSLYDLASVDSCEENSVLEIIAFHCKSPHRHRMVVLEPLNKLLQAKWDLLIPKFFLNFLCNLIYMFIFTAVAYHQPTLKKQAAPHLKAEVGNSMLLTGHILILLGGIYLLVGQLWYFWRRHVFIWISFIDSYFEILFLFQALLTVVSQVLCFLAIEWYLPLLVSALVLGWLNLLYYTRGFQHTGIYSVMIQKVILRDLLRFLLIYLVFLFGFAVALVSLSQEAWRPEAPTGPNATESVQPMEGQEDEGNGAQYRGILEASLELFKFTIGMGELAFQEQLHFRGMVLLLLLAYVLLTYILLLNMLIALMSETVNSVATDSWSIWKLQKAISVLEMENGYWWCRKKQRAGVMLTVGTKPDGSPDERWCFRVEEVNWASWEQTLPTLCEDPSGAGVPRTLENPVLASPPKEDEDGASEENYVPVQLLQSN

## COc1ccc(-c2cc(C(F)(F)F)nc(SCCC(=O)NCc3ccco3)n2)cc1
[1]
  inhibition: Dose-dependent effect
[2]
  inhibition: Active

## Cc1noc(-c2ccc(-c3ccc(CC(=O)O)cc3)cc2)c1NC(=O)O[C@H](C)c1ccccc1Cl
Mus musculus [3]
  inhibition: Active
Mus musculus [4]
  inhibition: Active

## CN1CCN(c2cc(C(F)(F)F)nc(SCCC(=O)NCc3ccco3)n2)CC1
[1]
  inhibition: Dose-dependent effect

## COc1ccc(/C=C/C(=O)Nc2ccccc2C(=O)O)cc1OC [TRANILAST]
[5]
  IC50: > 10 µM
